The source of these data is ChEMBL document CHEMBL1155930, “Novel dimeric aryldiketo containing inhibitors of HIV-1 integrase: effects of the phenyl substituent and the linker orientation” (Bioorg Med Chem, 2008).

Bounds are passed on as bounds.

Assay [1] has as its target T1, Human immunodeficiency virus type 1 integrase (Human immunodeficiency virus 1, UniProt Q7ZJM1). Description: Inhibition of wild-type HIV1 integrase strand transfer activity using [32P]-labeled linear oligonucleotide substrate by polyacrylamide gel electrophoresis. In outline:
(§1)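 Wild-type IN (final 200 nM) preincubated with inhibitor for 30 min at 30 °C in buffer containing 50 mM NaCl, 1 mM HEPES pH 7.5, 50 μM EDTA, 50 μM DTT, 10% glycerol, 7.5 mM MnCl2, 0.1 mg/mL BSA, 10 mM 2-mercaptoethanol, 10% DMSO, 25 mM MOPS pH 7.2. Then 20 nM 5'-32P-labeled annealed 21-mer duplex added, 1 h more. Quenched with formamide loading dye. IC50 from log concentration vs percent inhibition.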

Assay [2] concerns the target T1, Human immunodeficiency virus type 1 integrase. Put plainly: Inhibition of wild-type HIV1 integrase 3'-processing activity using [32P]-labeled linear oligonucleotide substrate by polyacrylamide gel electrophoresis. The procedure, abridged:
as §1

T1 sequence (Q7ZJM1 whole entry): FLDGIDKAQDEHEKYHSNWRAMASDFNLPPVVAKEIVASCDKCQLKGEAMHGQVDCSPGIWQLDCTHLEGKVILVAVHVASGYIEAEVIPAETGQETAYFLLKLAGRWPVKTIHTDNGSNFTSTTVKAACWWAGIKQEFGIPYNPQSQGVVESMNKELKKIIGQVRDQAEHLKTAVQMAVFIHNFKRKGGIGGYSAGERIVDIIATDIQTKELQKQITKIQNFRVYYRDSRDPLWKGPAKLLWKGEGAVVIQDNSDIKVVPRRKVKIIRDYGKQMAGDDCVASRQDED

Regarding `O=C(CC(=O)c1cccc(OCc2ccccc2)c1)C(=O)OC1CCN(C(=O)C(=O)CC(=O)c2cccc(OCc3ccccc3)c2)CC1`, the IC50 is 3 µM in assay [1] and 91 µM in assay [2].
On to `COC(=O)/C(O)=C/C(=O)c1ccc(OC)c(OCc2ccccc2)c1`, for which the figures for the IC50 in assay [1] and in assay [2] were 16 µM and over 100 µM, respectively.
Turning to `COC(=O)/C(O)=C/C(=O)c1ccccc1F`, the IC50 in assay [1] and in assay [2] was over 100 µM in each case.
Consider `COc1ccc(C(=O)/C=C(\O)C(=O)O)cc1OCc1ccccc1`, for which the results for the IC50 in assay [1] and in assay [2] were under 0.4 µM and 55 µM, respectively.
Turning to `O=C(O)/C(O)=C/C(=O)c1cccc(OCc2ccccc2)c1`, the values for the IC50 in assay [1] and in assay [2] were under 0.4 µM and 19 µM, respectively.
The corresponding values for `O=C(CC(=O)c1cccc(OCc2ccccc2)c1)C(=O)N1CCN(C(=O)C(=O)CC(=O)c2cccc(OCc3ccccc3)c2)CC1` are 1.8 µM and 56 µM.
Turning to `COC(=O)/C(O)=C/C(=O)c1cccc(NC(=O)OCc2ccccc2)c1`, the IC50 in assay [1] stood at 7 µM; in assay [2] it was 99 µM.
Turning to `O=C(CC(=O)c1ccccc1Cl)C(=O)NC1CCN(C(=O)C(=O)CC(=O)c2ccccc2Cl)CC1`, the IC50 is 31 µM in assay [1] and 99 µM in assay [2].
As to `O=C(O)/C(O)=C/C(=O)c1ccccc1`, the IC50 was 24.2 µM in assay [1] and over 100 µM in assay [2].
Turning to `COc1cccc(C(=O)CC(=O)C(=O)NC2CCC(NC(=O)C(=O)CC(=O)c3cccc(OC)c3)CC2)c1` (stereo not drawn), the IC50 in assay [1] was 26 µM; in assay [2], over 100 µM.
The corresponding values for `COC(=O)/C(O)=C/C(=O)c1cccc(N(Cc2ccccc2)Cc2ccccc2)c1` are over 100 µM and over 100 µM.
Taken in the same sequence, the figures for `O=C(CC(=O)c1ccc(F)cc1)C(=O)NC1CCC(NC(=O)C(=O)CC(=O)c2ccc(F)cc2)CC1` (stereo not drawn) were 35.5 µM and over 100 µM.
Taken in the same sequence, the figures for `Cc1cc(C(=O)/C=C(\O)C(=O)O)ccc1Cl` were 4.7 µM and 94 µM.
Regarding `O=C(O)/C(O)=C/C(=O)c1ccc([N+](=O)[O-])cc1`, the IC50 is 45 µM in assay [1] and over 100 µM in assay [2].
Regarding `O=C(CC(=O)c1ccccc1Cl)C(=O)NC1CCC(NC(=O)C(=O)CC(=O)c2ccccc2Cl)CC1` (stereo not drawn), the IC50 in assay [1] amounted to 30 µM; in assay [2], 92 µM.
Taken in the same sequence, the figures for `O=C(CC(=O)c1ccc(F)cc1)C(=O)N1CCN(C(=O)C(=O)CC(=O)c2ccc(F)cc2)CC1` were 29 µM and over 100 µM.
In the case of `COC(=O)/C(O)=C/C(=O)c1cccc(Cc2ccccc2F)c1`, the IC50 was found to be 0.6 µM in assay [1] and 26 µM in assay [2].
Taken in the same sequence, the figures for `O=C(CC(=O)c1ccccc1F)C(=O)NC1CCC(NC(=O)C(=O)CC(=O)c2ccccc2F)CC1` (stereo not drawn) were 55 µM and over 100 µM.
For the molecule `O=C(O)/C(O)=C/C(=O)c1ccccc1Cl`, the values for the IC50 in assay [1] and in assay [2] were 17 µM and over 100 µM, respectively.
Taken in the same sequence, the figures for `O=C(CC(=O)c1ccc(C(F)(F)F)cc1)C(=O)N1CCN(C(=O)C(=O)CC(=O)c2ccc(C(F)(F)F)cc2)CC1` were 25 µM and over 100 µM.
For `O=C(CC(=O)c1ccc(C(F)(F)F)cc1)C(=O)NC1CCC(NC(=O)C(=O)CC(=O)c2ccc(C(F)(F)F)cc2)CC1` (stereo not drawn), the IC50 in assay [1] was 41 µM; in assay [2], over 100 µM.
Taken in the same sequence, the figures for `O=C(O)/C(O)=C/C(=O)c1ccc(C(F)(F)F)cc1` were 33 µM and over 100 µM.
`O=C(O)/C(O)=C/C(=O)c1ccccc1F`: the results for the IC50 in assay [1] and in assay [2] were 58 µM and over 100 µM, respectively.
Taken in the same sequence, the figures for `CCCCCC12CCC(C(=O)Nc3cccc(C(=O)CC(=O)C(=O)O)c3)(CC1)CC2` were 14 µM and over 100 µM.
The corresponding values for `COC(=O)/C(O)=C/C(=O)c1ccc(F)cc1` are over 100 µM and over 100 µM.
Turning to `COc1cccc(C(=O)CC(=O)C(=O)N2CCN(C(=O)C(=O)CC(=O)c3cccc(OC)c3)CC2)c1`, the IC50 in assay [1] is 26 µM; in assay [2] it was over 100 µM.
The corresponding values for `O=C(CC(=O)c1ccccc1Cl)C(=O)N1CCN(C(=O)C(=O)CC(=O)c2ccccc2Cl)CC1` are over 100 µM and over 100 µM.
As to `O=C(CC(=O)c1cccc(OCc2ccccc2)c1)C(=O)NC1CCC(NC(=O)C(=O)CC(=O)c2cccc(OCc3ccccc3)c2)CC1` (stereo not drawn), the half-inhibitory concentration (IC50) was 7 µM in assay [1] and over 100 µM in assay [2].
Taken in the same sequence, the figures for `CC(C)(C)OC(=O)N1CCC(NC(=O)/C(O)=C/C(=O)c2ccc(F)cc2)CC1` were 100 µM and over 100 µM.
Taken in the same sequence, the figures for `COc1cccc(C(=O)/C=C(\O)C(=O)O)c1` were 27 µM and over 100 µM.
Taken in the same sequence, the figures for `O=C(CC(=O)c1cccc(OCc2ccccc2)c1)C(=O)NC1CCN(C(=O)C(=O)CC(=O)c2cccc(OCc3ccccc3)c2)CC1` were under 0.4 µM and 23 µM.
Consider `COc1cccc(C(=O)CC(=O)C(=O)NC2CCN(C(=O)C(=O)CC(=O)c3cccc(OC)c3)CC2)c1`, for which the figures for the IC50 in assay [1] and in assay [2] were 53 µM and over 100 µM, respectively.
Taken in the same sequence, the figures for `O=C(CC(=O)c1ccc(F)cc1)C(=O)NC1CCN(C(=O)C(=O)CC(=O)c2ccc(F)cc2)CC1` were 88 µM and over 100 µM.
As to `COC(=O)/C(O)=C/C(=O)c1cccc(OCc2ccccc2)c1`, the IC50 in assay [1] was 14 µM; in assay [2], over 100 µM.

In general, IC50 refers to the concentration needed to halve the response being measured. A low value points to greater potency.
